PRMT1 FP inh – PRMT1 methyltransferase inhibitors, primary screen, biochemical, fluorescence polarization; Protein arginine N-methyltransferase 1 (Homo sapiens), Q99873; recombinant PRMT1, activity-based probe fluorescence polarization; inhibition, % at 2.79 µM; 1.3% of 370,000 active;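 active = inhibition above about 21% made by adding two undisclosed values, limit read from the data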
LEDGF integ inh – blockers of LEDGF/p75-dependent integrase strand transfer – biochemical, TR-FRET, high throughput, primary screen; AID 743269, 2014; inhibition, % at 3.7 µM; TR-FRET IN-LEDGF/p75 DNA integration, Eu/Cy5; 0.64% of 370,000 active;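 active = inhibition above the screen-wide mean plus 3 SD, cut at about 13% in these data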;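 note: signal is the Cy5 over europium emission ratio at 671 and 618 nm; 0% = plate median of compound wells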
DAGLB inh – DAGLB lipase inhibitors, primary screen, biochemical, fluorescence, HTS; Diacylglycerol lipase-beta (Homo sapiens), Q8NCG7; HEK293T DAGLB membrane lysate, EnzChek fluorogenic substrate; inhibition, % at 5.17 µM; 0.059% of 340,000 active; in the data active = inhibition above about 34%;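 note: 0% = enzyme with vehicle and 100% = wells lacking enzyme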
HTRA1 inhibitor – HTRA1 serine protease inhibitors, primary screen, biochemical, fluorescence polarization, HTS; Q92743; recombinant HTRA1, FP-rhodamine activity-based probe; inhibition, % at 5.96 µM; 0.5% of 340,000 active; AID 504803, 2011; in the data active = inhibition above about 36%;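 note: 0% = enzyme with DMSO and 100% = wells lacking enzyme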
ABHD4 inh – ABHD4 inhibitors, primary screen, biochemical, fluorescence polarization, mouse. inhibition, % at 8.92 µM. (Lyso)-N-acylphosphatidylethanolamine lipase (Mus musculus), Q8VD66. 0.54% of 370,000 active. AID 720543, 2013. purified mABHD4, FP-Rh probe fluorescence polarization;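 active = inhibition exceeding the mean over every tested compound plus 3 SD, cut at about 30% in these data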;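 note: 0% = plate median of compound wells and 100% = S159A mutant with DMSO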
Target sequence (Q8VD66 whole entry, looked up): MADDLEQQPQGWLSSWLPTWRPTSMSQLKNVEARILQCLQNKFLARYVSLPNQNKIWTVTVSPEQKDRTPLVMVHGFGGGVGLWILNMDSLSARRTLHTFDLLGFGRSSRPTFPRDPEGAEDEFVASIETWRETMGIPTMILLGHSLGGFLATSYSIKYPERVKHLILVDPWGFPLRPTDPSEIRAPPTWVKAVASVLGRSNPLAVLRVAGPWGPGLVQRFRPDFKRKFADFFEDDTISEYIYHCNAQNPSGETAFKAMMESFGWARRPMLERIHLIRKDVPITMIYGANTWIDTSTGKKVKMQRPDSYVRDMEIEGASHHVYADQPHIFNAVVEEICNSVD
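Test system: mABHD4 protein | Buffer or medium: HEPES pH 7.0 buffer, 150 mM NaCl, 0.01% Pluronic F-127 | Probe or stimulus: FP-Rh fluorescent activity-based probe, added after compound pre-incubation | Timing: Pre-incubation 45 min, probe exposure 60 min, at 25 °C | Technique: Fluorescence polarization, excitation 525 nm, emission 598 nm, BODIPY TMR filters | Repeats: Single well per compound (singlicate)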
rCAG binder – binders of r(CAG) RNA repeats, primary screen, biochemical, fluorescence; inhibition, % at 3 µM; AID 651821, 2012; r(CAG) RNA repeat, TO-PRO-1 dye displacement fluorescence; 1.3% of 370,000 active;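 active = inhibition above the plate cutoff, the mean of all test compounds on that plate plus 3 SD, cut at about 35% in these data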;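 note: 0% = DMSO alone and 100% = 100 µM mitoxantrone as full dye displacement; higher means more dye released from RNA so lower well fluorescence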
* marks the source's active call; other numbers are inactive results. A selection: hits, their analogues and other compounds. The true share with any hit is near 3.2%.

`COc1ccc(N=C(NN)c2ccc3ccccc3n2)cc1` gave PRMT1 FP inh 27*, LEDGF integ inh -7, DAGLB inh 0, HTRA1 inhibitor -14, ABHD4 inh 3 and rCAG binder 6.
`O=C(Nc1nnc(-c2ccco2)s1)C1CCCCC1` gave PRMT1 FP inh -2, LEDGF integ inh -1, DAGLB inh 1, HTRA1 inhibitor 0, ABHD4 inh 6 and rCAG binder 0.
COc1ccc(-c2cccc(-c3nc4ccc(Cl)cn4c3NC3CCCCC3)c2)cc1 was read as PRMT1 FP inh -1, LEDGF integ inh -1, DAGLB inh -1, HTRA1 inhibitor 1, ABHD4 inh -6 and rCAG binder 5.
For CCOc1ccc(-c2cc3nc(C4CCN(C(=O)OC(C)(C)C)CC4)c(C(=O)O)cn3n2)cc1 the results were PRMT1 FP inh 1, LEDGF integ inh -1, DAGLB inh 6, HTRA1 inhibitor -51, ABHD4 inh -67 and rCAG binder 70*.
`CCCCn1c2ccccc2c2nnc(SCC(=O)NC3=NN=C(c4ccccc4)CS3)nc21` gave PRMT1 FP inh 45*, LEDGF integ inh -1, ABHD4 inh 11 and rCAG binder 22.
CC(=O)Nc1ccc(NC(=O)c2nc(S(=O)(=O)Cc3cccc(C)c3)ncc2Cl)cc1 was read as PRMT1 FP inh 32*, LEDGF integ inh 3, DAGLB inh 1, HTRA1 inhibitor 1, ABHD4 inh 0 and rCAG binder 7.
Screening CC1(C)CC(=O)C2=C(C1)OC(N)=C(C#N)C2c1ccccc1[N+](=O)[O-] (stereo unspecified) returned PRMT1 FP inh 23*, LEDGF integ inh 7, DAGLB inh -2, HTRA1 inhibitor -4, ABHD4 inh 1 and rCAG binder -12.
For O=C(C1CCCO1)N1CCN(S(=O)(=O)c2ccc(F)cc2)CC1 (stereo unspecified) the results were PRMT1 FP inh 24*, LEDGF integ inh -5, DAGLB inh 1, HTRA1 inhibitor 1, ABHD4 inh 3 and rCAG binder 0.
O=S(=O)(O)c1cc(O)c2ccc(Nc3ccccc3)cc2c1 was read as PRMT1 FP inh 28*, LEDGF integ inh 32*, DAGLB inh 5, HTRA1 inhibitor 21, ABHD4 inh 63* and rCAG binder 65*.
Screening Cc1ccc(C(=O)Nc2nc3ccccc3c(=O)s2)cc1 returned PRMT1 FP inh 59*, LEDGF integ inh -4, DAGLB inh -1, HTRA1 inhibitor -12, ABHD4 inh 13 and rCAG binder 2.
Screening CCOC(=O)C1=C(COC(=O)/C=C/c2ccc(C)o2)NC(=O)NC1C (stereo unspecified) returned PRMT1 FP inh 23*, LEDGF integ inh 3, DAGLB inh -2, HTRA1 inhibitor -7, ABHD4 inh -3 and rCAG binder -2.
COC(=O)c1cc2c(c3c4ccccc4n(S(=O)(=O)c4cccc(C)c4)c13)C(=O)N(Cc1ccc(N(C)C)cc1)C2 was read as PRMT1 FP inh 22*, LEDGF integ inh 4, ABHD4 inh -1 and rCAG binder 16.
For CC(=O)C1=C(C)NC(SCC(=O)c2ccc(F)cc2)=C(C#N)C1CC(C)C (stereo unspecified) the results were PRMT1 FP inh 28*, LEDGF integ inh -2, DAGLB inh -5, HTRA1 inhibitor -8, ABHD4 inh 0 and rCAG binder 9.
Screening CC(=O)Nc1ccc(S(=O)(=O)Nc2nc3ccccc3nc2N2CCCCCC2)cc1 returned PRMT1 FP inh 0, LEDGF integ inh 2, DAGLB inh 4, HTRA1 inhibitor 0, ABHD4 inh -7 and rCAG binder 24.
`C/C(=N\Nc1nc(-c2cc(C)ccc2C)cs1)c1cc2ccccc2oc1=O` gave PRMT1 FP inh -1, LEDGF integ inh 8, DAGLB inh -1, HTRA1 inhibitor -2, ABHD4 inh -5 and rCAG binder 14.
`COc1cccc(/C=N/c2sc(Cc3ccccc3)c(C)c2C(N)=O)c1O` gave PRMT1 FP inh 11, LEDGF integ inh 1, DAGLB inh 1, HTRA1 inhibitor -3, ABHD4 inh 19 and rCAG binder 37*.
`COc1ccc(Nc2nc(-c3sc(N)nc3C)cs2)cc1` gave PRMT1 FP inh 5, LEDGF integ inh 1, DAGLB inh 6, HTRA1 inhibitor 34, ABHD4 inh 6 and rCAG binder 28.
Screening COc1ccc(OCCOC(=O)CNC(=O)c2ccc(F)cc2)cc1 returned PRMT1 FP inh 1, LEDGF integ inh 2, DAGLB inh 0, HTRA1 inhibitor -2, ABHD4 inh -3 and rCAG binder -1.
Screening C(=Nc1ccc(Nc2ccccc2)cc1)c1ccc2ccccc2c1 returned DAGLB inh 14 and HTRA1 inhibitor 73*.
`O=c1cc(O)n(-c2ccccc2F)c(=S)[nH]1` gave PRMT1 FP inh 6, LEDGF integ inh 1, DAGLB inh -1, HTRA1 inhibitor -20, ABHD4 inh -13 and rCAG binder 9.
For COc1ccc(S[C@]2(C(=O)N3CCN(c4ncccn4)CC3)CC(=O)N(C(=O)C3CC3)[C@@H]2c2ccc(OC)cc2)cc1 the results were PRMT1 FP inh -3, LEDGF integ inh 4, ABHD4 inh 1 and rCAG binder 14.
CCC(=O)c1ccc(OCC(=O)OCC(=O)c2cc(C)n(C3CC3)c2C)cc1 was read as PRMT1 FP inh 0, LEDGF integ inh -2, DAGLB inh 0, HTRA1 inhibitor 3, ABHD4 inh 3 and rCAG binder -2.
CCOc1ccc(C(=O)N/N=C/c2ccc(-c3ccc(S(=O)(=O)Nc4ncccn4)cc3)o2)cc1 was read as PRMT1 FP inh 1, LEDGF integ inh 1, DAGLB inh 4, HTRA1 inhibitor -7, ABHD4 inh -8 and rCAG binder 57*.
Cc1cc(NC(=O)c2ccc(Cl)cc2)n(CCOC(=O)c2ccc(Cl)cc2)n1 was read as PRMT1 FP inh 3, LEDGF integ inh 0, DAGLB inh 0, HTRA1 inhibitor -27, ABHD4 inh -9 and rCAG binder 4.
Screening N#Cc1cnc(N)c(Br)c1 returned PRMT1 FP inh 2, LEDGF integ inh -3, DAGLB inh -1, HTRA1 inhibitor 5, ABHD4 inh -2 and rCAG binder 1.

High-throughput results as filed in PubChem.
